Data: ChEMBL document CHEMBL2380273, “Discovery of potent transient receptor potential vanilloid 1 antagonists: design and synthesis of phenoxyacetamide derivatives” (Bioorg Med Chem Lett, 2013)

system: Rattus norvegicus; experiment: Reduction of cyclophosphamide-induced voiding frequency in iv dosed Sprague-Dawley rat cystitis and pollakiuria model measured for 20 mins; format: functional, organism-based
Outline: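 Female Sprague–Dawley rats given cyclophosphamide 150 mg/kg ip. Bladder catheter implanted 4 h later, with saline infused at 3.6 mL/h for continuous cystometry. Once voiding frequency was stable, dosed iv with test agent or vehicle (20% cremophor EL). Voids counted for 20 min before and after dosing and expressed as % change. n=4, mean ± SEM; Bartlett's then Williams' test versus vehicle.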

| SMILES | Activity |
| --- | --- |
| CN(CCO)c1ccc(NC(=O)COc2ccc(C(C)(C)C)cc2)cn1 | Dose-dependent effect |

biological target: Transient receptor potential cation channel subfamily V member 1 (Homo sapiens, UniProt Q8NER1); experiment: Antagonist activity at human TRPV1 transfected in CHOK1 cells assessed as inhibition of capsaicin-induced intracellular calcium level measured for 120 secs by FLIPR analysis; format: cell-based, CHO-K1
Sequence (Q8NER1 whole entry): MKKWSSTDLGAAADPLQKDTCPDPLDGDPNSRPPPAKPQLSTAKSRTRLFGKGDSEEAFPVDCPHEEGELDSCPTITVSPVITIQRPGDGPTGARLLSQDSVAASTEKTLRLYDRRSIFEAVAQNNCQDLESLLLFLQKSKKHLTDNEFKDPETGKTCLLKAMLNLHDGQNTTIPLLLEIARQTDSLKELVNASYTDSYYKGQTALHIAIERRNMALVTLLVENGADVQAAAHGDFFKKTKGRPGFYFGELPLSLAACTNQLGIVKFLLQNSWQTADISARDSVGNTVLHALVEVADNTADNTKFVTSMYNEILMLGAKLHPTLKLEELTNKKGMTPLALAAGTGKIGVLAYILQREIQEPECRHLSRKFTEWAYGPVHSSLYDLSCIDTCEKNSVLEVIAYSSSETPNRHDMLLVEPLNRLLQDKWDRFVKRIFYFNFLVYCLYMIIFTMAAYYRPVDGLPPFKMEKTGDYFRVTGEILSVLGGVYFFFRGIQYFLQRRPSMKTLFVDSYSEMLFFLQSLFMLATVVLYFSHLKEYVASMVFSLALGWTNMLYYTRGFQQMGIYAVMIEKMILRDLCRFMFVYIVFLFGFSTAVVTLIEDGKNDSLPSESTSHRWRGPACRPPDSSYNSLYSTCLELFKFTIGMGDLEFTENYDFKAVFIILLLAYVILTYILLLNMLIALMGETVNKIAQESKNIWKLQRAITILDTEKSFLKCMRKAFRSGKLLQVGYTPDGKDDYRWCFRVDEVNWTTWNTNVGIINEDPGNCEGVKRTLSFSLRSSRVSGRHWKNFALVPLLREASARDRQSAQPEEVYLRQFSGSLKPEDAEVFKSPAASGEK
Outline: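 CHO-K1 cells stably expressing hTRPV1, grown to 90% confluency, loaded 90 min at rt with Fluo4-AM (2 μM) in HBSS/20 mM HEPES pH 7.4, then washed three times. Test agent added at various concentrations together with 100 nM capsaicin. Peak fluorescence over 120 s averaged in triplicate. IC50 is the concentration giving 50% inhibition of the capsaicin control response.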

| SMILES | IC50 |
| --- | --- |
| CN(CCO)c1ccc(NC(=O)COc2ccc(C(C)(C)C)cc2Br)cn1 | 86 nM |
| CN(CCO)c1ccc(NC(=O)COc2ccc(C(C)(C)C)cc2N2CCCCC2)cn1 | 941 nM |
| CN(CCO)c1ncc(NC(=O)COc2ccc(C(C)(C)C)cc2)cc1Cl | 44 nM |
| CN(CCO)c1ccc(NC(=O)COc2ccc(C(C)(C)C)cc2)cn1 | 33 nM |
| CN(CCO)c1ccc(NC(=O)COc2ccc(C(C)(C)C)cc2C(C)(C)C)cn1 | 107 nM |
| CN(CCO)c1ccc(NC(=O)COc2cccc(C(C)(C)C)c2)cn1 | 2620 nM |
| CCN(C)c1ccc(NC(=O)COc2ccc(C(C)(C)C)cc2)cn1 | 583 nM |
| CC(C)c1ccc(OCC(=O)Nc2ccc(N(C)CCO)nc2)cc1 | 110 nM |
| CN(CCO)c1ccc(NC(=O)COc2ccccc2C(C)(C)C)cn1 | 796 nM |
| CC(C)(C)c1ccc(OCC(=O)Nc2ccc(N3CCCC3)nc2)cc1 | 411 nM |
| CN(CCO)c1ccc(NC(=O)COc2ccccc2)cn1 | > 10000 nM |
| O=C(Nc1ccccc1Br)N[C@H]1CCN(c2ccc(C(F)(F)F)cn2)C1 | 120 nM |
| CN(CCO)c1ccc(NC(=O)COc2ccc(C(F)(F)F)cc2)cn1 | > 10000 nM |
| CN(C)c1ccc(NC(=O)COc2ccc(C(C)(C)C)cc2)cn1 | 59 nM |
| CC(C)(C)c1ccc(OCC(=O)Nc2ccc(N3CCC(O)C3)nc2)cc1 (centres undefined) | 516 nM |
| CN(CCO)c1ccc(NC(=O)COc2ccc(C34CC5CC(CC(C5)C3)C4)cc2)cn1 | > 10000 nM |
| Cc1cc(NC(=O)COc2ccc(C(C)(C)C)cc2)cnc1N(C)CCO | 130 nM |

system: Rattus norvegicus; experiment: Suppression of capsaicin-induced bladder contraction in iv dosed Sprague-Dawley rat overactive bladder model; format: functional, organism-based
Outline: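 Female Sprague–Dawley rats anesthetized with urethane (1.0 g/kg ip) and bladder catheterized via the urethra, with saline infused at 3.0 mL/h for 5 min for basal pressure. Capsaicin 30 μg/kg iv given every 10 min. After stable contractions, test agent or vehicle (20% cremophor EL) given iv, followed by capsaicin again. Reported as % change in contraction. n=4, mean ± SEM; Bartlett's then Williams' test versus vehicle.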

| SMILES | Activity |
| --- | --- |
| CN(CCO)c1ccc(NC(=O)COc2ccc(C(C)(C)C)cc2)cn1 | Dose-dependent effect |
